Data: paper PMC6467728 (Journal of medicinal chemistry, 2019)
“Also recorded” adds a separate entry of the source. Where two headings read alike, the source gives them in different places.

Assays:
[1] = molecular target: T1, hIP6K2 (Homo sapiens, UniProt Q9UHH9); test: hIP6K2 Adapta TR-FRET kinase assay; type: biochemical; conditions: for fold higher IC50 against hIP6K2 compared to 3: relative to compound 3; for fold higher IC50 against hIP6K2 compared to 5: relative to compound 5
T1 sequence (Q9UHH9 1-426): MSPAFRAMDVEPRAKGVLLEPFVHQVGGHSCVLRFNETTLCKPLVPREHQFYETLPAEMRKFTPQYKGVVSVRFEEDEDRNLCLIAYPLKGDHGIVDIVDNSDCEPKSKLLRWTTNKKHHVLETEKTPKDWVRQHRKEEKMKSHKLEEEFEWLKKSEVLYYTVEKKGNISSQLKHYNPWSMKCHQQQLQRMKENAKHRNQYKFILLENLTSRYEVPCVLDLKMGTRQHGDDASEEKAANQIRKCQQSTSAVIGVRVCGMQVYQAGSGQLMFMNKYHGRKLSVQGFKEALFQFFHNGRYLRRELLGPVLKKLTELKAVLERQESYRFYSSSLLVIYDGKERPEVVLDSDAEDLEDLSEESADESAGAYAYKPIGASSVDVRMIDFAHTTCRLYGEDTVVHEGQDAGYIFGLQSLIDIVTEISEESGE

[2] = tested on: IP6K / IPMK activity (InsP7, InsP5, InsP6 levels) in HCT116 cells; type: cell-based, human
[3] = molecular target: hIPMK (Homo sapiens, UniProt Q8NFU5); test: hIPMK Adapta TR-FRET kinase assay; type: biochemical; conditions: for fold higher IC50 (reduction in inhibitory activity) against hIPMK compared to 2: relative to compound 2
Sequence of hIPMK (Q8NFU5 whole entry): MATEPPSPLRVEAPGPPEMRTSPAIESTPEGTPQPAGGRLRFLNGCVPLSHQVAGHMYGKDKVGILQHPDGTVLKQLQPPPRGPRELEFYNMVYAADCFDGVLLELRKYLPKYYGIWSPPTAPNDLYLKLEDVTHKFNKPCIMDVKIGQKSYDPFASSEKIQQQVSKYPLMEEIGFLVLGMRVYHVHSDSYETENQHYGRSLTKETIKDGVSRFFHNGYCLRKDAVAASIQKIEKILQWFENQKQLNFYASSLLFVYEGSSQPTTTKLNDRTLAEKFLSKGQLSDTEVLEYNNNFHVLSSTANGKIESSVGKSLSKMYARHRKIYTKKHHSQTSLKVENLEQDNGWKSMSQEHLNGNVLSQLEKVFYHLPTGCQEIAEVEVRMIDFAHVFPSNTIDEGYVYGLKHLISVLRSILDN

[4] = tested on: IP6K; conditions: prior report; cited from earlier work
[5] = cited from earlier work
[6] = tested on: IP6K activity (InsP levels) in HEK293 cells; test: HPLC analysis of InsP5, InsP6 and InsP7 levels in HEK293 cells; type: cell-based; conditions: HEK293, 2.5 µM, 3.5 h
Summary of the method: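 HEK293 cells were labeled with [³H]inositol (20 µCi/ml), then treated 3.5 h with 2.5 µM test compound in DMSO (0.1% final) or vehicle. Cells were quenched with perchloric acid, and extracted [³H]InsP5, InsP6 and InsP7 were resolved by CarboPac HPLC. Values are means ± standard errors, n=3; one-way ANOVA (Dunnett) vs DMSO control.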

[7] = tested on: AKT activity in HCT116 cells; test: AKT activity; type: cell-based, human; conditions: 3 h
Summary of the method: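 HCT116 cells, 1 day post-confluent, were exposed 3 h to 10 µM TNP, 2.5 µM test compound or DMSO vehicle (0.1% final). Cells were PBS-washed and lysed in cold Tris-HCl pH 7.4 buffer with 1% Triton X-100 plus protease-phosphatase inhibitors. Blots of 20 µg protein were probed for T308 p-AKT and total AKT. The p-AKT/total ratio was normalized to the gel sum; means ± standard errors, n=5, Dunnett ANOVA.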

[8] = tested on: AKT activity in 3T3-L1 preadipocytes; test: AKT activity; type: cell-based; conditions: 3 h
Summary of the method: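 Lysates were made in ice-cold Tris-HCl pH 7.4/NaCl/1% Triton X-100 with protease-phosphatase inhibitors and cleared at 4 °C. Blots of 20 µg protein were probed for p-AKT T308 and total AKT. Ratios were normalized to the per-gel sum; n=3, Dunnett ANOVA vs DMSO.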

In the case of O=c1cc(-c2ccc(O)c(O)c2)oc2cccc(O)c12 [Compound 9, 5,3’,4’-Trihydroxyflavone], the “fold higher IC50 against hIP6K2 compared to 3” value [1] is reported as 6 fold.
In the case of O=c1c(O)c(-c2ccc(O)cc2)oc2cc(O)cc(O)c12 [Compound 4, Kaempferol], the “effect on InsP5 levels” value ([2]; HCT116, 2.5 µM, 3.5 hr) is reported as “not significantly affected”, the “effect on InsP6 levels” value ([2]; HCT116, 2.5 µM, 3.5 hr) is reported as “not significantly affected” and the “effect on InsP7 synthesis / levels” value ([2]; HCT116, 2.5 µM, 3.5 hr) is reported as “inhibited InsP7 synthesis”. The “fold higher IC50 against hIP6K2 compared to 2” value ([1]; relative to compound 2) was 3.6 fold and the “fold higher IC50 (reduction in inhibitory activity) against hIPMK compared to 2” value [3] was 2 fold.
In the case of O=c1c(O)c(-c2cc(O)c(O)c(O)c2)oc2cc(O)cc(O)c12 [Compound 1, Myricetin], the “effect on InsP5 levels” value ([2]; HCT116, 2.5 µM, 3.5 hr) is reported as “not significantly affected”, the “effect on InsP6 levels” value ([2]; HCT116, 2.5 µM, 3.5 hr) is reported as “not significantly affected” and the “effect on InsP7 synthesis / levels” value ([2]; HCT116, 2.5 µM, 3.5 hr) is reported as “inhibited InsP7 synthesis; also recorded: only slightly altered InsP7 levels”. For the same molecule, the “inhibition of IP6K” value [4] was “inhibitor”.
In the case of O=c1cc(-c2ccc(O)cc2)oc2cc(O)cc(O)c12 [Compound 5, Apigenin], the “fold higher IC50 against hIP6K2 compared to 2” value ([1]; relative to compound 2) is reported as 10 fold.
In the case of O=C1C[C@@H](c2ccc(O)cc2)Oc2cc(O)cc(O)c21 [Compound 17, Naringenin], the “fold higher IC50 against hIP6K2 compared to 5” value [1] is reported as “at least 4 fold”.
For O=c1c(O)c(-c2ccc(O)c(O)c2)oc2cc(O)cc(O)c12 [Compound 2, Quercetin], the “effect on InsP7 synthesis / levels” value ([2]; HCT116, 2.5 µM, 3.5 hr) was “inhibited InsP7 synthesis”, the “effect on InsP5” value ([2]; HCT116, 2.5 µM, time course) was “without significantly impacting” and the “effect on InsP6” value ([2]; HCT116, 2.5 µM, time course) was “without significantly impacting”. For the same molecule, the “reduction of InsP7 levels” value ([2]; HCT116, 2.5 µM, time course) was 50 – 70%, the “time of greatest diminution in cellular InsP7 content” value ([2]; HCT116, 2.5 µM, time course) was 30 min and the “total DPM of InsP7 peak” value ([2]; HCT116, 10 μM, 3.5 h, representative HPLC, control 2160) was 195 DPM. The “total DPM of InsP5 peak” value ([2]; HCT116, 10 μM, 3.5 h, representative HPLC, control 14677) was 10,989 DPM, the “total DPM of InsP6 peak” value ([2]; HCT116, 10 μM, 3.5 h, representative HPLC, control 36,327) was 39521 DPM and the “effect on InsP6 levels” value ([2]; HCT116, 10 µM, 3.5 hr) was “not affected”. For the same molecule, the “reduction of InsP5 levels” value ([2]; HCT116, 10 µM, 3.5 hr) was “approx. 25%”, the “effect on InsP7 levels, dose dependence” value ([2]; HCT116, 1–10 µM, 3.5 hr) was “dose-dependent reductions in InsP7 levels” and the “concentration recorded in the human small intestine and colon” value [5] was 2500 nM. The concentration in serum ([5]; even after dietary supplementation) was at most 1000 nM, the “effect on InsP5 levels” value [6] was “not affected” and the “effect on InsP6 levels” value [6] was “not affected”. For the same molecule, the “effect on InsP7 levels” value [6] was “reduced InsP7 levels”, the “effect upon AKT activity (p-AKT T308 / total AKT)” value ([7]; HCT116, 2.5 µM) was “did not observe any statistically-significant effect” and the “effect upon AKT activity (p-AKT T308 / total AKT)” value ([8]; 3T3-L1, 2.5 µM) was “increased”. For the same molecule, the “inhibition of IP6K” value [4] was “no inhibitory effect was observed”.
With COc1cc(-c2oc3cc(O)cc(O)c3c(=O)c2O)ccc1O [Compound 6, Isorhamnetin] the “effect on InsP5 levels” value ([2]; HCT116, 2.5 µM, 3.5 hr) was “not significantly affected”, the “effect on InsP6 levels” value ([2]; HCT116, 2.5 µM, 3.5 hr) was “not significantly affected” and the “effect on InsP7 synthesis / levels” value ([2]; HCT116, 2.5 µM, 3.5 hr) was “inhibited InsP7 synthesis”.
For O=[N+]([O-])c1ccc(CNc2nc(NCc3cccc(C(F)(F)F)c3)nc3[nH]cnc23)cc1 [TNP, N2-(m-(trifluoromethyl)benzyl) N6-(p-nitrobenzyl)purine, reference compound], the “effect upon AKT activity (p-AKT T308 / total AKT)” value ([7]; HCT116, 10 µM TNP) was “did not affect AKT activity” and the “effect upon AKT activity (p-AKT T308 / total AKT)” value ([8]; 3T3-L1, 1 µM TNP) was “increased”.
With COc1ccc(-c2cc(=O)c3c(O)cc(O)cc3o2)cc1O [Compound 7, Diosmetin] the “effect on InsP7 synthesis / levels” value ([2]; HCT116, 2.5 µM, 3.5 hr) was “inhibited InsP7 synthesis; also recorded: most effective inhibitor of InsP7 levels”, the “effect on InsP5” value ([2]; HCT116, 2.5 µM, time course) was “no effect” and the “effect on InsP6” value ([2]; HCT116, 2.5 µM, time course) was “did not significantly alter”. The “effect on InsP7 synthesis” value ([2]; HCT116, 2.5 µM, time course) was “most sustained inhibition of InsP7 synthesis”, the “reduction in IP6K activity” value ([2]; intact HCT116 cells, 2.5 µM) was over 70% and the “effect on InsP5 levels” value [6] was “not affected”. For the same molecule, the “effect on InsP6 levels” value [6] was “not affected”, the “effect on InsP7 levels” value [6] was “reduced InsP7 levels” and the “effect upon AKT activity (p-AKT T308 / total AKT)” value ([7]; HCT116, 2.5 µM) was “did not observe any statistically-significant effect”. The “effect upon AKT activity (p-AKT T308 / total AKT)” value ([8]; 3T3-L1, 2.5 µM) was “increased”.
For COc1cc(O)c2c(=O)cc(-c3ccc(O)cc3)oc2c1 [Compound 10, Genkwanin], the “fold higher IC50 against hIP6K2 compared to 5” value [1] was 3 fold.
In the case of O=c1cc(-c2ccc(O)c(O)c2)oc2cc(O)cc(O)c12 [Compound 3, Luteolin], the “effect on InsP7 synthesis / levels” value ([2]; HCT116, 2.5 µM, 3.5 hr) is reported as “inhibited InsP7 synthesis”, the “fold higher IC50 against hIP6K2 compared to 2” value ([1]; relative to compound 2) is reported as 1.9 fold and the “effect on InsP5 levels” value [6] is reported as “not affected”. For the same molecule, the “effect on InsP6 levels” value [6] was “not affected”, the “effect on InsP7 levels” value [6] was “reduced InsP7 levels” and the “effect upon AKT activity (p-AKT T308 / total AKT)” value ([7]; HCT116, 2.5 µM) was “did not observe any statistically-significant effect”. The “effect upon AKT activity (p-AKT T308 / total AKT)” value ([8]; 3T3-L1, 2.5 µM) was “increased” and the “fold higher IC50 (reduction in inhibitory activity) against hIPMK compared to 2” value [3] was 2.4- to 3 fold.
For COc1cc(O)c2c(=O)c(O)c(-c3ccc(O)c(O)c3)oc2c1 [Compound 11, Rhamnetin], the “effect on InsP5 levels” value ([2]; HCT116, 2.5 µM, 3.5 hr) was “not significantly affected”, the “effect on InsP6 levels” value ([2]; HCT116, 2.5 µM, 3.5 hr) was “not significantly affected” and the “effect on InsP7 synthesis / levels” value ([2]; HCT116, 2.5 µM, 3.5 hr) was “inability of 11 to reduce InsP7”. For the same molecule, the “fold higher IC50 against hIP6K2 compared to 2” value ([1]; relative to compound 2) was 2.6 fold, the “fold increase in selectivity for hIP6K2 (vs hIPMK) compared to 2” value ([1]; relative to compound 2) was 2.4 fold and the “fold higher IC50 (reduction in inhibitory activity) against hIPMK compared to 2” value [3] was 6 fold.
With O=C1C[C@@H](c2ccc(O)c(O)c2)Oc2cc(O)cc(O)c21 [Compound 16, Eriodictyol] the “fold higher IC50 against hIP6K2 compared to 3” value [1] was 19 fold and the “fold loss of activity against hIPMK compared to 3” value ([3]; relative to compound 3) was over 5.5 fold.
